Experimental data reported in ChEMBL document CHEMBL1157754, “Polyketides from the ascomycete fungus Leptosphaeria sp” (J Nat Prod, 2010).

Key:
Assay type in all cases: functional, organism-based
Aspergillus flavus = assay: Antifungal activity against Aspergillus flavus CGMCC 3.0951 after 48 hrs by Alamar blue assay; details: CGMCC 3.0951, 48 h
Pyricularia oryzae = assay: Antifungal activity against Pyricularia oryzae CGMCC 3.3283 after 48 hrs by Alamar blue assay; details: CGMCC 3.3283, 48 h
How it was run: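 Broth microdilution per NCCLS recommendations, in triplicate. Strain grown on PDA, then in broth at 28 °C for 48 h. Final suspension 10^4 hyphae/mL in PDB. Samples from 4 mg/mL DMSO stock, serially diluted. Alamar blue added as indicator; incubated 28 °C for 48 h. Fluorescence read at Ex/Em 544/590 nm. Inhibition plotted against concentration to give IC50.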

Microdochium nivale = assay: Antifungal activity against Fusarium nivale CGMCC 3.4600 after 48 hrs by Alamar blue assay; details: CGMCC 3.4600, 48 h
How it was run: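 Plant-pathogen broth microdilution per NCCLS, in triplicate. F. nivale was grown on PDA, then in broth at 28 °C for 48 h, and suspended at 10^4 hyphae/mL in PDB. Serial dilutions were made from a 4 mg/mL DMSO stock. Alamar blue was the indicator and carbendazim the positive control. After incubation at 28 °C for 48 h, fluorescence was read at 544/590 nm, and IC50 was derived from the inhibition-concentration plot.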

Question: For `C[C@@H]1[C@H](O)[C@@H](C)/C=C/C=C/C=C/C=C/C=C/C=C/C=C/[C@H](O[C@@H]2O[C@H](C)[C@@H](O)[C@H](N)[C@@H]2O)C[C@@H]2O[C@](O)(C[C@@H](O)C[C@@H](O)[C@H](O)CC[C@@H](O)C[C@@H](O)CC(=O)O[C@H]1C)C[C@H](O)[C@H]2C(=O)O` [AMPHOTERICIN B], which IC50 (Aspergillus flavus) is on record?
Answer: 3.3 µM

Question: What does the source list for `COC(=O)Nc1nc2ccccc2[nH]1` [CARBENDAZIM]?
Answer: IC50 (Pyricularia oryzae): 5 µM; IC50 (Microdochium nivale): 2.6 µM

Question: Which results are given for `C[C@@H]1CC(=O)c2c(coc2-c2c(O)cccc2O)[C@@H]1O` [LEPTOSPHAERIN A]?
Answer: IC50 (Pyricularia oryzae): > 150 µM; IC50 (Microdochium nivale): > 150 µM; IC50 (Aspergillus flavus): > 150 µM

Question: With `C[C@@H]1CC(=O)c2c(coc2-c2c(O)cccc2O)[C@H]1O` [LEPTOSPHAERIN B] as the molecule, how does the IC50 (Pyricularia oryzae) read?
Answer: > 150 µM

Question: What about the IC50 (Microdochium nivale) of the same molecule?
Answer: > 150 µM

Question: And the IC50 (Aspergillus flavus)?
Answer: > 150 µM

Question: With `CC1=C[C@H](O)[C@@]2(Oc3cccc(O)c3C2=O)[C@H](C)C1=O` [LEPTOSPHAERIN C] as the molecule, how does the IC50 (Pyricularia oryzae) read?
Answer: 80.3 µM

Question: And the IC50 (Microdochium nivale)?
Answer: 144 µM

Question: And the IC50 (Aspergillus flavus)?
Answer: 81.4 µM

Question: What does the source list for `Cc1cc(O)c2c(c1O)COc1cccc(O)c1C2=O` [LEPTOSPHAERIN D]?
Answer: IC50 (Pyricularia oryzae): 18.1 µM; IC50 (Microdochium nivale): 12.5 µM; IC50 (Aspergillus flavus): > 150 µM

Question: What does the source list for `Cc1cc(CO)c2c(=O)c3c(O)cc(O)cc3oc2c1` [LEPTOSPHAERIN E]?
Answer: IC50 (Pyricularia oryzae): > 150 µM; IC50 (Microdochium nivale): > 150 µM; IC50 (Aspergillus flavus): > 150 µM

Question: What does the source list for `C[C@@H]1C[C@H](O)[C@H]2C(=O)c3c(O)cccc3O[C@]2(C)[C@H]1O` [LEPTOSPHAERIN F]?
Answer: IC50 (Pyricularia oryzae): > 150 µM; IC50 (Microdochium nivale): > 150 µM; IC50 (Aspergillus flavus): > 150 µM

Question: What does the source list for `C[C@@H]1CC(O)=C2C(=O)c3c(O)cccc3O[C@]2(C)[C@H]1O` [LEPTOSPHAERIN G]?
Answer: IC50 (Pyricularia oryzae): > 150 µM; IC50 (Microdochium nivale): > 150 µM; IC50 (Aspergillus flavus): 14.8 µM
